Test results as given in PMC5952261 (ACS Infectious Diseases, 2018).
≈ marks a conversion by molar mass, not a printed value. Positions of bridges follow the written chain, without caps; N, C: chain ends. Non-standard residues stand in square brackets, D forms with d. Residues, ends and D or L forms follow the SMILES beside them. *: point of attachment. X1 = CC[C@H](C)CCCCC(=O)*; Dab = NCC[C@H](N)C(=O)O

How the values were obtained:
mucin = details: dialysis; ref Huang et al., 32; cited from earlier work
[1] = test system: P. aeruginosa FADDI-PA038; experiment: MIC in CAMHB; format: cell-based, Pseudomonas aeruginosa; details: polymyxin susceptible, 10^6 CFU/mL, 18 h, 37 °C, visible growth
[2] = test system: P. aeruginosa FADDI-PA093; experiment: MIC in CAMHB; format: cell-based, Pseudomonas aeruginosa; details: polymyxin resistant, 10^6 CFU/mL, 18 h, 37 °C, visible growth
[3] = test system: P. aeruginosa FADDI-PA001; experiment: MIC in CAMHB; format: cell-based, Pseudomonas aeruginosa; details: polymyxin susceptible, 10^6 CFU/mL, 18 h, 37 °C, visible growth
[4] = test system: P. aeruginosa FADDI-PA091; experiment: MIC in CAMHB; format: cell-based, Pseudomonas aeruginosa; details: polymyxin susceptible, 10^6 CFU/mL, 18 h, 37 °C, visible growth
[5] = test system: P. aeruginosa FADDI-PA066; experiment: MIC in CAMHB; format: cell-based, Pseudomonas aeruginosa; details: polymyxin resistant CF isolate, 10^6 CFU/mL, 18 h, 37 °C, visible growth
[6] = test system: P. aeruginosa FADDI-PA022; experiment: MIC in CAMHB; format: cell-based, Pseudomonas aeruginosa; details: polymyxin susceptible, 10^6 CFU/mL, 18 h, 37 °C, visible growth
[7] = test system: P. aeruginosa FADDI-PA069; experiment: MIC in CAMHB; format: cell-based, Pseudomonas aeruginosa; details: polymyxin resistant, 10^6 CFU/mL, 18 h, 37 °C, visible growth
[8] = test system: polymyxin-sensitive P. aeruginosa isolates; experiment: MIC in CAMHB, panel summary; format: cell-based, Pseudomonas aeruginosa; details: range over the panel of Table 1, CAMHB
[9] = test system: P. aeruginosa FADDI-PA021; experiment: Impact of sputum biomolecules on lipopeptide activity in CAMHB; format: cell-based, Pseudomonas aeruginosa; details: lipopeptide 2 mg/L, 3 h, colony counts; for impact of DNA on antibacterial activity: DNA 125 mg/L; for impact of F-actin/DNA on antibacterial activity: F-actin/DNA 125 mg/L
Outline: (§1)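 Mid-log cultures (OD500 0.4–0.6; 37 °C, 180 rpm) were diluted to OD ~0.05 in CAMHB. Test compound at 2 mg/L was coincubated for 3 h in 24-well plates with one biomolecule at 125 mg/L: F-actin/DNA, DNA, mucin, phospholipids, surfactant or LPS. Samples were spiral-plated and incubated overnight at 37 °C, and colonies were counted automatically. Detection limit 10 CFU/mL.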

[10] = test system: P. aeruginosa FADDI-PA002; experiment: MIC in CAMHB; format: cell-based, Pseudomonas aeruginosa; details: polymyxin susceptible, 10^6 CFU/mL, 18 h, 37 °C, visible growth
P. aeruginosa ATCC 27853 = experiment: MIC in CAMHB; format: cell-based, Pseudomonas aeruginosa; details: polymyxin susceptible, 10^6 CFU/mL, 18 h, 37 °C, visible growth
[11] = test system: P. aeruginosa FADDI-PA025; experiment: MIC in CAMHB; format: cell-based, Pseudomonas aeruginosa; details: polymyxin susceptible, 10^6 CFU/mL, 18 h, 37 °C, visible growth
[12] = test system: P. aeruginosa CF isolate FADDI-PA066; experiment: Cell viability, planktonic growth in artificial sputum media; format: cell-based, Pseudomonas aeruginosa; details: up to 128 mg/L
[13] = test system: P. aeruginosa FADDI-PA020; experiment: Impact of sputum biomolecules on lipopeptide activity in CAMHB; format: cell-based, Pseudomonas aeruginosa; details: lipopeptide 2 mg/L, 3 h, colony counts; for impact of DNA on antibacterial activity: DNA 125 mg/L; for impact of F-actin/DNA on antibacterial activity: F-actin/DNA 125 mg/L
Outline: as §1

[14] = test system: P. aeruginosa FADDI-PA062; experiment: MIC in CAMHB; format: cell-based, Pseudomonas aeruginosa; details: polymyxin resistant, 10^6 CFU/mL, 18 h, 37 °C, visible growth
[15] = test system: P. aeruginosa FADDI-PA060; experiment: MIC in CAMHB; format: cell-based, Pseudomonas aeruginosa; details: polymyxin resistant, 10^6 CFU/mL, 18 h, 37 °C, visible growth
[16] = test system: P. aeruginosa FADDI-PA065; experiment: MIC in CAMHB; format: cell-based, Pseudomonas aeruginosa; details: polymyxin resistant, 10^6 CFU/mL, 18 h, 37 °C, visible growth
[17] = test system: P. aeruginosa FADDI-PA068; experiment: MIC in CAMHB; format: cell-based, Pseudomonas aeruginosa; details: polymyxin resistant, 10^6 CFU/mL, 18 h, 37 °C, visible growth
[18] = test system: P. aeruginosa FADDI-PA066; experiment: Impact of sputum biomolecules on lipopeptide activity in CAMHB; format: cell-based, Pseudomonas aeruginosa; details: lipopeptide 2 mg/L, 3 h, colony counts; for impact of F-actin/DNA on antibacterial activity: F-actin/DNA 125 mg/L; for impact of mucin on antibacterial activity: mucin 125 mg/L (50% (w/v)); for impact of phospholipids on antibacterial activity: phospholipids 125 mg/L
Outline: as §1

[19] = test system: P. aeruginosa FADDI-PA070; experiment: MIC in CAMHB; format: cell-based, Pseudomonas aeruginosa; details: polymyxin resistant, 10^6 CFU/mL, 18 h, 37 °C, visible growth
[20] = test system: P. aeruginosa FADDI-PA092; experiment: MIC in CAMHB; format: cell-based, Pseudomonas aeruginosa; details: polymyxin resistant, 10^6 CFU/mL, 18 h, 37 °C, visible growth
[21] = test system: P. aeruginosa FADDI-PA066; experiment: Transmission electron microscopy of cells growing in biofilm; format: cell-based, Pseudomonas aeruginosa; details: 1× MIC (colistin 128 mg/L; octapeptin A3 16 mg/L), 1 h, 37 °C

SMILES: CC[C@H](C)CCCCC(=O)N[C@@H](CCN)C(=O)N[C@H](C(=O)N[C@@H](CCN)C(=O)N[C@H]1CCNC(=O)[C@H]([C@@H](C)O)NC(=O)[C@H](CCN)NC(=O)[C@H](CCN)NC(=O)[C@H](CC(C)C)NC(=O)[C@@H](Cc2ccccc2)NC(=O)[C@H](CCN)NC1=O)[C@@H](C)O [polymyxin B] (X1-[Dab]T[Dab][Dab][Dab][dF]L[Dab][Dab]T; lactam 4-C (inferred); N-terminus assumed)
- binding to mucin (mucin): avidly bind
- minimum inhibitory concentration [1]: 1 mg/L (≈ 0.831 µM)
- minimum inhibitory concentration [2]: 32 mg/L (≈ 26.6 µM)
- minimum inhibitory concentration [3]: 0.5 mg/L (≈ 0.415 µM)
- minimum inhibitory concentration [4]: 1 mg/L (≈ 0.831 µM)
- minimum inhibitory concentration [5]: 32 mg/L (≈ 26.6 µM)
- minimum inhibitory concentration [6]: 1 mg/L (≈ 0.831 µM)
- minimum inhibitory concentration [7]: >32 mg/L
- MICs against the polymyxin-sensitive isolates [8]: 0.25 to 4 mg/L
- impact of DNA on antibacterial activity [9]: marginally impacted
- impact of F-actin/DNA on antibacterial activity [9]: inhibited
- minimum inhibitory concentration [10]: 0.5 mg/L (≈ 0.415 µM)
- minimum inhibitory concentration (P. aeruginosa ATCC 27853): 0.5 mg/L (≈ 0.415 µM)
- minimum inhibitory concentration [11]: 2 mg/L (≈ 1.66 µM)
- activity (reduction of cell viability), in words [12]: inactive even at 128 mg/L
- impact of DNA on antibacterial activity [13]: marginally impacted
- impact of F-actin/DNA on antibacterial activity [13]: only marginally affected
- minimum inhibitory concentration [14]: >32 mg/L
- minimum inhibitory concentration [15]: >128 mg/L
- minimum inhibitory concentration [16]: >32 mg/L
- minimum inhibitory concentration [17]: >32 mg/L
- impact of F-actin/DNA on antibacterial activity [18]: marginally inhibited
- impact of mucin on antibacterial activity [18]: not noticeable
- impact of phospholipids on antibacterial activity [18]: not discernible
- minimum inhibitory concentration [19]: >32 mg/L

SMILES: CC[C@H](C)CCCCC(=O)N[C@@H](CCN)C(=O)N[C@H](C(=O)N[C@@H](CCN)C(=O)N[C@H]1CCNC(=O)[C@H]([C@@H](C)O)NC(=O)[C@H](CCN)NC(=O)[C@H](CCN)NC(=O)[C@H](CC(C)C)NC(=O)[C@@H](CC(C)C)NC(=O)[C@H](CCN)NC1=O)[C@@H](C)O [colistin] (X1-[Dab]T[Dab][Dab][Dab][dL]L[Dab][Dab]T; lactam 4-C (inferred); N-terminus assumed)
- binding to mucin (mucin): avidly bind
- minimum inhibitory concentration [1]: 1 mg/L (≈ 0.855 µM)
- minimum inhibitory concentration [20]: 16 mg/L (≈ 13.7 µM)
- minimum inhibitory concentration [3]: 0.5 mg/L (≈ 0.428 µM)
- minimum inhibitory concentration [4]: 0.5 mg/L (≈ 0.428 µM)
- effect on bacterial outer membrane (TEM) [21]: blebbing effect with vesicular protrusions from the outer membrane
- minimum inhibitory concentration [5]: >128 mg/L
- minimum inhibitory concentration [6]: 1 mg/L (≈ 0.855 µM)
- MICs against the polymyxin-sensitive isolates [8]: 0.25 to 4 mg/L
- impact of DNA on antibacterial activity [9]: marginally impacted
- impact of F-actin/DNA on antibacterial activity [9]: inhibited
- minimum inhibitory concentration [10]: 0.25 mg/L (≈ 0.214 µM)
- minimum inhibitory concentration (P. aeruginosa ATCC 27853): 1 mg/L (≈ 0.855 µM)
- minimum inhibitory concentration [11]: 2 mg/L (≈ 1.71 µM)
- activity (reduction of cell viability), in words [12]: inactive even at 128 mg/L
- impact of DNA on antibacterial activity [13]: marginally impacted
- impact of F-actin/DNA on antibacterial activity [13]: only marginally affected
- impact of F-actin/DNA on antibacterial activity [18]: no impact
- impact of mucin on antibacterial activity [18]: not noticeable
- impact of phospholipids on antibacterial activity [18]: not discernible
